High-throughput results from PubChem.
An excerpt weighted towards active compounds, which were near 0.86% of everything screened.
AF4-AF9 inh: MLL-AF4/AF9 protein interaction inhibition. P42568. AlphaScreen, biotin-AF4 peptide binding to FLAG-AF9. inhibition, % at 10 µM. actives 0.47% (n = 350,000);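 active = every replicate reaching a set inhibition limit, whatever the replicate mean, cut at about 25% in these data; inconclusive = mean inhibition reaches that limit but some replicates miss it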
Target sequence (P42568 whole entry, looked up): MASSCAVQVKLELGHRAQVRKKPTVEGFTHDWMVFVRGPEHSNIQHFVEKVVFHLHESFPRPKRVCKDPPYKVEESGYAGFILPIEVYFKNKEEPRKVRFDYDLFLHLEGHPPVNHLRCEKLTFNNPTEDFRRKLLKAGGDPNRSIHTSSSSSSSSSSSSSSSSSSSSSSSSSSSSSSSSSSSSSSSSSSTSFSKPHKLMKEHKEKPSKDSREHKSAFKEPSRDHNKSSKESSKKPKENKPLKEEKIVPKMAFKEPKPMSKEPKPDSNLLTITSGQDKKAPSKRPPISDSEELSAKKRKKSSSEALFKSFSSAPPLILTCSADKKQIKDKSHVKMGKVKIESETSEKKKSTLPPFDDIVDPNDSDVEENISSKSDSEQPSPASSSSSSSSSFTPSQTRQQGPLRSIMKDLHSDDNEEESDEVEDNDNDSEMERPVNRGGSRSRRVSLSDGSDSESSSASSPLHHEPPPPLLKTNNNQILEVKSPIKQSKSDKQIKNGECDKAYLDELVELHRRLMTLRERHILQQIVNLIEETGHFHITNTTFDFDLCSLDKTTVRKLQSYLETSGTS
miR-122 sensor: blocks miR-122 activity in Huh7 sensor cells; actives 0.3% (n = 340,000); activation (reporter increase), % at 12.5 µM; Huh7 miR-122 Renilla luciferase sensor, 48 h; neutral wells = 0, positive control = 100;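 active = mean replicate activation score at least 90 and every replicate individually at or above 90; inconclusive = only one of the two criteria met; inactive = neither criterion met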;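 note: higher luciferase means less miR-122 activity so hits act as miR-122 inhibitors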
Rtt109 HAT inh: C. albicans Rtt109 histone acetyltransferase inhibition; Q5AAJ8; purified Rtt109/Vps75, ThioGlo CoA-SH fluorescence, 4 h; inhibition, % at 34.9 µM; actives 0.16% (n = 330,000);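 active = inhibition of at least 50% in every replicate; inconclusive = best replicate reaches 50% inhibition but some replicates fall short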
S100A4 inh HTS: blocks human S100A4 binding to myosin IIA peptide; actives 0.14% (n = 360,000); inhibition, % at 10.7 µM; S100A4/TAMRA-MyoIIA peptide fluorescence polarization;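 active = mean inhibition of at least 70% across replicates, with every replicate also reaching that level; inconclusive = mean inhibition reaches 70% but some replicates fall short; inactive = mean inhibition below 70%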
Target sequence (P26447 whole entry, looked up): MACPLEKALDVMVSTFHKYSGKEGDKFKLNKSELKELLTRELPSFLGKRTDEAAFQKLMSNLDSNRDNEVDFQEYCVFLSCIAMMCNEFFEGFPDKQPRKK
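Material: human S100A4 monomer with TAMRA-labelled myosin IIA peptide; buffer or medium: HEPES pH 7.2 with CaCl2, KCl, NaCl, DTT, Triton; compound dosing: one concentration per compound; schedule: 5 min incubation before reading; benchmarks: neutral control DMSO, positive control TFP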
ERAP1 inh: blocks human ERAP1 aminopeptidase activity | recombinant ERAP1, Leu-AMC fluorescence, 60 min | inhibition, % at 10.7 µM | actives 0.15% (n = 340,000) | Q9NZ08;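 active = mean replicate inhibition of at least 30%, or all replicates individually reaching that 30% level; inactive = mean below 30% and not every replicate reaching it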
Numbers stand for hits; i = inactive; ? = inconclusive; nt = not tested or not shown; ! = not confirmed by another sample; [ ] = remark or other dose.

SMILES	AF4-AF9 inh	miR-122 sensor	Rtt109 HAT inh	S100A4 inh HTS	ERAP1 inh
CC(C)CC#Cc1ccc2c(c1)O[C@H](CN(C)C(=O)C1CCC1)[C@H](C)CN([C@@H](C)CO)S2(=O)=O	i	i	nt	i	i
O=C(Nc1ccc(Cl)c([N+](=O)[O-])c1)C(NCCCO)c1ccccc1 (stereo unspecified)	nt	226	i	nt	nt
CC(=O)C[C@H]1c2cc(C(F)(F)F)ccc2S(=O)(=O)N1C1CCCCC1	nt	118	i	i	i
C[C@H]1CCC/C=C/[C@@H]2C[C@H](O)C[C@H]2[C@H](O)[C@H](S(=O)c2ccc(O)cc2)CC(=O)O1 (stereo partly specified)	i	i	i	i	67.1
S=P(N1CC1)(N1CC1)N1CC1	i	i	i	i	53
COc1cccc(-c2ccc3c(c2)[C@@H]2[C@@H](CCN2C(=O)C2CC2)[C@@H](CO)N3)c1	i	nt	nt	i	i
CCc1cc(-c2n[nH]c(C)c2-c2nc3ccccc3n2C)c(O)c(CN2CCN(C)CC2)c1O	25.2	nt	i	i	i
C/C=C/c1ccc([C@H]2[C@@H](CO)N(S(C)(=O)=O)[C@@H]2CN(CC)C(C)=O)cc1	i	i	nt	i	i
N#Cc1nc(COc2ccccc2)oc1N1CCCCCC1	26.9	i	i	i	i
CN1C(=O)c2cc(NC(=O)Cc3ccccc3)ccc2OC[C@@H]2O[C@@H](CC(=O)NCc3ccc(Cl)cc3)CC[C@@H]21	nt	233.3[16.7 µM]	nt	nt	nt
Cc1ccc(C)c(S(=O)(=O)Nc2ccc(C(=O)N3CCCCC3)cc2)c1	i	108.6	i	i	i
O=C(COc1ccc2c(c1)OCO2)Nc1ccccc1F	i	i	nt	i	i
CC1=NN(c2ccccc2)C(=O)/C1=C\C=C1\N(C)c2ccccc2C1(C)C	nt	nt	i	nt	nt
CCOc1ccc2nc(N(CCN(C)C)C(=O)c3ccc4c(c3)CCCC4)sc2c1	nt	i	i	nt	nt
Cc1c(N=C2C=C(Br)C(=O)C(Br)=C2)c(=O)n(-c2ccccc2)n1C	i	nt	i	i	i
O=C(N/N=C/c1c(O)ccc2ccccc12)C(=O)N1CCCC1	i	i	nt	i	i
C[C@H]1CN([C@@H](C)CO)C(=O)CCCn2nncc2CO[C@H]1CN(C)S(=O)(=O)c1ccc2c(c1)OCCCO2	i	i	nt	116.6!	i
C[C@@H]1CCCCO[C@H](CN(C)C(=O)C2CCCCC2)[C@@H](C)CN([C@@H](C)CO)C(=O)c2cc(NC(=O)NC3CCCCC3)ccc2O1	i	i	nt	?	i
Cc1ccc(C)c(S(=O)(=O)Nc2ccc(C(=O)NCCCN(C)C)cc2)c1	i	i	nt	i	i
O=C(O)c1cc(NN=C2c3ccccc3-c3ccccc32)ccc1Cl	i	i	i	i	30.7
O=C(Nc1ccc(F)cc1)N1C[C@H]2[C@@H](c3ccccc31)[C@@H](CO)N2C(=O)c1ccc(F)cc1	i	i	nt	i	i
COc1cccc(NC(=O)N[C@@H]2C=C[C@@H](CC(=O)N3CCN(C)CC3)O[C@@H]2CO)c1	i	nt	nt	86.1	i
COc1ccc(S(=O)(=O)Nc2cc(C)c(O)c(S(=O)(=O)c3ccccc3)c2)cc1	nt	129	i	nt	nt
CN1CCN(C(=O)C[C@H]2C[C@H]3c4cc(NC(=O)C5CCOCC5)ccc4O[C@H]3[C@@H](CO)O2)CC1	i	i	nt	i	i
COc1ccc(OC)c(S(=O)(=O)Nc2ccc(C(C)=O)cc2)c1	nt	99.6	i	nt	nt
SMILES	AF4-AF9 inh	miR-122 sensor	Rtt109 HAT inh	S100A4 inh HTS	ERAP1 inh
CN1CCN(C2Cc3ccccc3Sc3cc(C(F)(F)F)ccc32)CC1 (stereo unspecified)	26	nt	nt	i	i
COc1cc(OC)c(NC(=O)CN(C)S(=O)(=O)c2ccc(-c3ccc(=O)[nH]n3)s2)cc1Cl	i	i	51.9	i	i
Clc1ccccc1/C=N/N1CCN(Cc2ccccc2)CC1	34.2	i	i	i	i
C[C@@H]1CCCCO[C@H](CN(C)C(=O)Cc2ccccc2)[C@@H](C)CN([C@H](C)CO)C(=O)c2cc(NC(=O)NC3CCCCC3)ccc2O1	nt	i	nt	nt	nt
C#CCOCCOCCOCCNc1nc(N2CCOCC2)nc(N2CCN(C(=O)[C@H](CCCCN)n3cc(CCCC)nn3)CC2)n1	i	nt	i	i	i
COc1cc(OC)c2ccc(=O)oc2c1C(CCN1CCN(c2ccccc2)CC1)c1ccc(N(C)C)cc1 (stereo unspecified)	26	i	i	i	i
O=C(O)c1cccc(NN=C2c3ccccc3-c3ccccc32)c1	i	nt	i	i	i
C[C@H](CO)N1C[C@H](C)[C@@H](CN(C)C(=O)CN(C)C)Oc2ncc(-c3ccccc3F)cc2C1=O	i	i	nt	i	i
CSc1nnc(-c2ccccc2)n1N	nt	i	i	nt	nt
CCC(=O)N1CC(=O)N2[C@@H](CO)[C@@H](c3ccc(-c4ccc(C#N)cc4)cc3)[C@@H]2C1	i	nt	nt	i	i
O=S(=O)(Nc1ccc2ccccc2c1)c1ccccc1	nt	170	i	nt	nt
CC(=O)N1CCOc2ccc(S(=O)(=O)Nc3cccc(C)c3)cc21	i	130.2	i	i	i
O=C1NC(c2ccccc2Cl)Nc2ccccc21 (stereo unspecified)	nt	i	i	nt	nt
COc1ccc2sc(N(CCCN(C)C)C(=O)c3ccc(S(=O)(=O)N4CCCc5ccccc54)cc3)nc2c1	31	nt	?	i	i
COc1ccc(NC(=O)N(C)C[C@H]2Oc3c(NS(=O)(=O)c4ccc(Cl)cc4)cccc3C(=O)N([C@H](C)CO)C[C@@H]2C)cc1	i	i	nt	i	i
CN1CCCC1CCNc1ccc2oc3ccccc3c(=O)c2c1 (stereo unspecified)	i	nt	nt	i	i
Cc1cccc(N2CCN(C(=O)CCC(=O)N3Cc4ccccc4Oc4ncccc43)CC2)c1C	47	i	i	i	i
COc1ccc(NC(=O)Nc2ccc3c(c2)C(=O)N([C@H](C)CO)C[C@@H](C)[C@H](CN(C)C(=O)Nc2ccc(OC)cc2)O3)cc1	i	i	nt	i	i
C[C@H](CO)N1C[C@H](C)[C@@H](CN(C)CC2CC2)Oc2cc(C#C[C@@H](C)O)ccc2S1(=O)=O	nt	i	nt	nt	nt
Cc1ccccc1NC(=O)Nc1ccc2c(c1)C(=O)N(C)[C@H]1CC[C@H](CC(=O)NCC3CC3)O[C@H]1CO2	i	227.8[16.7 µM]	nt	i	i
CC(=O)N1CCN(C(=O)c2ccc(NS(=O)(=O)c3cc(C)ccc3C)cc2)CC1	i	nt	i	i	i
C[C@H](CO)N1C[C@H](C)[C@@H](CN(C)C(=O)NC2CCCCC2)Oc2ccc(NC(=O)CCCN(C)C)cc2C1=O	i	i	nt	i	i
COc1cc2ccccc2cc1C(=O)Nc1ccc(Br)cn1	i	i	59	i	i
CCCCCCCCCCCCCCCC[N+](C)(C)CC	i	i	74.3	i	77.5
COc1ccccc1C1CC(c2cccs2)=Nc2ccccc2S1 (stereo unspecified)	nt	i	?	nt	nt
